These results are taken from ChEMBL document CHEMBL1128369, “Haloanilino derivatives of pyrimidines, purines, and purine nucleoside analogs: synthesis and activity against human cytomegalovirus” (J Med Chem, 1995).

Molecules are shown by their SMILES.

Test [1] relates to HEL. Briefly: Inhibition against DNA of uninfected HEL cells by incorporation of [3H]TdR. It counts as functional, cell-based. The conditions noted are these: Homo sapiens. In short, it runs like this:
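About 1/3 confluent uninfected HEL monolayers in DMEM + 10% FCS, preincubated 24 h at 37 °C. Serial compound dilutions in DMSO (or DMSO alone) added to duplicate wells with [3H]thymidine 1 μCi/mL for 24 h. Cells lysed with 0.4 M NaOH, then 5% TCA precipitate collected on filters and counted. IC50 is 50% inhibition of incorporation.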

Test [2] has as its system HEL. Briefly: Inhibition of human CMV DNA synthesis in CMV-infected HEL cells. It counts as functional, cell-based. In short, it runs like this:
(§1)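 Dot-blot hybridization. HEL cells in MEM + 10% FCS infected with HCMV AD169 at about 1 pfu/cell for 60–90 min. Medium replaced by 3-fold drug dilutions (4–6 concentrations, duplicate wells) or DMSO. Incubated 48–96 h at 37 °C, 5% CO2. SDS/pronase lysates spotted on nitrocellulose, hybridized with 32P-labeled cloned viral DNA probe and counted. IC50 is 50% inhibition of viral DNA.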

A further test concerns Nucleic Acid. Briefly: Inhibitory activity against HCMV DNA polymerase in virus infected cells. The class given is functional, cell-based, Human betaherpesvirus 5. A digest of the protocol: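 HCMV DNA polymerase partially purified from HEL cells infected with AD169 (MOI 2, 3 days) by phosphocellulose and DEAE-cellulose chromatography. Assay buffer was 40 mM Tris-HCl pH 7.8 with 8 mM MgCl2, 100 mM KCl, 4 mM 2-mercaptoethanol, 0.1 mM dATP/dGTP/dCTP/[3H]dTTP and activated calf thymus DNA. Incubated 60 min at 37 °C; acid-precipitable counts measured. IC50 is the mean of duplicate experiments.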

The subject of test [3] is HEL. Briefly: Inhibitory activity against HCMV DNA synthesis in virus infected cells. Conditions: Homo sapiens. The class given is functional, cell-based. A digest of the protocol:
as §1

Test [4] relates to HEL. The test is described as follows: Concentration that inhibits HCMV yield by 90% relative to control cultures without drugs. It counts as functional. The conditions noted are these: Homo sapiens. A digest of the protocol:
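HCMV AD169 infected HEL cells in 96-well plates at 0.1 pfu/cell for 30 min, washed twice, then given compound dilutions or DMSO diluent. Incubated 7 days at 37 °C. Cells scraped and sonicated. Progeny titered by end-dilution, in triplicate, 3- or 5-fold serial dilutions on fresh HEL cells, read after 14 days as the highest dilution with enumerable plaques.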

One may read the IC50 as the concentration needed to halve the response being measured. A higher IC50 goes with a need for much substance. As to `OCCOCn1cnc2c(O)nc(Nc3cc(Cl)cc(Cl)c3)nc21`, the results for the IC50 in the test on HEL [1] and with HEL [2] were 14 µM and 15.2 µM, respectively.
As usually defined, the IC90 is the point of the concentration-response curve where the effect stands at 90%. The low end stands for an effect from little substance, the high end for a need for much substance. Take `Oc1cc(Nc2cc(Cl)cc(Cl)c2)nc(O)n1`: the IC50 came to 65 µM in the test on Nucleic Acid, 25 µM in the test on HEL [3], 100 µM in the test with HEL [1] and 25 µM in the test on HEL [2]. The IC90 with HEL [4] was 69 µM.
Turning to `OCCOCn1cnc2c(Cl)nc(Nc3cc(Cl)cc(Cl)c3)nc21`, the IC50 was found to be 14.4 µM in the test with HEL [1] and 12.5 µM with HEL [2].
The corresponding values for `Nc1nc(O)cc(Nc2ccc(F)c(F)c2)n1` are above 200 µM and 115 µM.
Consider `Oc1cc(Nc2ccc(Cl)c(F)c2)nc(O)n1`, for which the IC50 in the test on HEL [1] and in the test with HEL [2] was above 200 µM in each case.
For `Nc1nc(O)cc(Nc2cc(Cl)cc(Cl)c2)n1`, the IC50 was found to be 175 µM with Nucleic Acid, 28 µM in the test with HEL [3], 95 µM in the test with HEL [1] and 28 µM with HEL [2]. In the test with HEL [4], this compound came in with an IC90 of 91 µM.
Consider `OC[C@H]1O[C@@H](n2cnc3c(O)nc(Nc4cc(Cl)cc(Cl)c4)nc32)C[C@@H]1O`, for which the figures for the 50% inhibitory concentration (IC50) in the test with HEL [1] and in the test with HEL [2] were 13 µM and 15.1 µM, respectively.
The corresponding values for `OC[C@H]1O[C@@H](n2cnc3c(Cl)nc(Nc4cc(Cl)cc(Cl)c4)nc32)C[C@@H]1O` are 3.4 µM and 7.9 µM.
The corresponding values for `Nc1nc(Nc2cc(Cl)cc(Cl)c2)nc2c1ncn2[C@H]1C[C@H](O)[C@@H](CO)O1` are 0.5 µM and 8.6 µM.
For the compound `Nc1nc(O)cc(Nc2ccc(Cl)c(F)c2)n1`, the values for the IC50 in the test with HEL [1] and in the test on HEL [2] were 165 µM and 70 µM, respectively.
The corresponding values for `Nc1nc(O)cc(Nc2cc(F)cc(F)c2)n1` are above 200 µM and 63 µM.
The corresponding values for `Nc1nc(Nc2cc(Cl)cc(Cl)c2)nc2c1ncn2COC(CO)CO` are 5 µM and 47.9 µM.
The corresponding values for `Oc1cc(Nc2cc(F)cc(F)c2)nc(O)n1` are above 200 µM and above 200 µM.
Consider `OCC(CO)OCn1cnc2c(O)nc(Nc3cc(Cl)cc(Cl)c3)nc21`, for which the IC50 with HEL [1] came to 41.7 µM; in the test on HEL [2] it was 45 µM.
With `Nc1nc(O)cc(Nc2ccc(F)c(Cl)c2)n1`, the values for the IC50 in the test on HEL [1] and in the test on HEL [2] were 110 µM and 20 µM, respectively.
Take `Nc1[nH]c(Nc2cc(Cl)cc(Cl)c2)nc2ncnc1-2`: the IC50 worked out at 250 µM in the test with Nucleic Acid, 8 µM in the test with HEL [3], 40 µM in the test on HEL [1] and 8 µM with HEL [2]. The same compound registered an IC90 with HEL [4] of 16.8 µM.
For `Oc1[nH]c(Nc2ccc(Cl)c(Cl)c2)nc2ncnc1-2`, the IC50 was 330 µM in the test with Nucleic Acid, 12 µM in the test with HEL [3], 60 µM in the test on HEL [1] and 12 µM in the test on HEL [2].
Take `Nc1nc(Nc2cc(Cl)cc(Cl)c2)nc2c1ncn2COCCO`: the IC50 with HEL [1] amounted to 1.4 µM; in the test on HEL [2], 7.9 µM.
On to `Oc1cc(Nc2cc(F)cc(Cl)c2)nc(O)n1`, for which the IC50 with HEL [1] and in the test on HEL [2] was above 200 µM each time.
On to `Oc1cc(Nc2ccc(Cl)c(Cl)c2)nc(O)n1`, for which the IC50 in the test with Nucleic Acid was 45 µM; in the test on HEL [3], 40 µM; in the test with HEL [1], above 200 µM; in the test on HEL [2], 40 µM.
Take `Nc1nc(O)cc(Nc2cc(F)cc(Cl)c2)n1`: the IC50 in the test with HEL [1] and in the test on HEL [2] was above 200 µM each time.
Regarding `Nc1nc(Cl)cc(Nc2cc(Cl)cc(Cl)c2)n1`, the IC50 with HEL [1] was determined as 32 µM; in the test on HEL [2] it was 4.7 µM. The IC90 in the test on HEL [4] was found to be 18 µM.
As for `Oc1[nH]c(Nc2cc(Cl)cc(Cl)c2)nc2ncnc1-2`, the IC50 with Nucleic Acid is 140 µM; with HEL [3] it was 33 µM; with HEL [1], 400 µM; with HEL [2], 33 µM. This compound showed an IC90 with HEL [4] of 56 µM.
For `Nc1[nH]c(Nc2ccc(Cl)c(Cl)c2)nc2ncnc1-2`, the IC50 came out at 3.4 µM in the test with HEL [1] and 5 µM in the test on HEL [2].
`Nc1nc(Cl)cc(Nc2ccc(Cl)c(Cl)c2)n1`: the half-maximal inhibitory concentration (IC50) in the test with Nucleic Acid worked out at 150 µM; with HEL [3], 9.1 µM; in the test with HEL [1], 31 µM; with HEL [2], 9.1 µM. It took 8.7 µM to reach the 90% level with HEL [4] (IC90).
On to `Nc1nc(O)cc(Nc2ccc(Cl)c(Cl)c2)n1`, for which the IC50 with Nucleic Acid stood at 360 µM; with HEL [3], 25 µM; with HEL [1], 32 µM; with HEL [2] it was 25 µM.
As for `Oc1cc(Nc2ccc(F)c(Cl)c2)nc(O)n1`, the figures for the IC50 in the test with HEL [1] and in the test with HEL [2] were above 200 µM and 140 µM, respectively.
Turning to `Oc1cc(Nc2ccc(F)c(F)c2)nc(O)n1`, the IC50 in the test with HEL [1] and in the test on HEL [2] was above 200 µM each time.
On to `O=C(O)P(=O)(O)O` [FOSCARNET SODIUM], for which 15.5 µM corresponded to half-maximal inhibition in the test on HEL [2] (IC50).
As to `Nc1nc2c(ncn2COC(CO)CO)c(=O)[nH]1` [GANCICLOVIR], the IC50 in the test on HEL [1] came to 7 µM; with HEL [2], 0.5 µM. Also, it took 2.1 µM to reach the 90% level with HEL [4] (IC90).
